This is a sample that favours compounds with a hit; in the whole collection about 3.9% have one here.
HSP90 inh – blocks HSP90-mediated luciferase refolding in reticulocyte lysate. Rabbit reticulocyte lysate, luciferase refolding luminescence, 3 h. inhibition, % at 5.6 µM. actives 0.91% (n = 290,000). AID 1789;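 active = inhibition above the screen-wide mean plus 3 SD, computed separately per campaign, cut at about 16% in these data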;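 note: 0% = DMSO wells and 100% = 60 µM geldanamycin wells; inhibitors lower the luminescence because luciferase stays unfolded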
HCV core dimer – HCV core protein dimerization inhibition. TR-FRET GST/Flag-core106 dimerization, 1536-well. inhibition, % at 5 µM. actives 0.33% (n = 300,000). AID 1899;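 active = inhibition above the mean of all tested compounds plus 3 SD, set per screening campaign, cut at about 45% in these data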
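assay system = GST-tagged and Flag-tagged HCV core protein residues 1-106 | controls = unlabelled core106 and no-GST-core106 wells | incubation = compound-protein-antibody incubation 4 h at 22.5 °C | probe or stimulus = Eu donor and XL665 acceptor anti-tag antibodies | read-out = % inhibition based on acceptor/donor emission ratio | signal = TR-FRET 671 and 617 nm emission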
HSF-1 act – increases HSF-1 driven luciferase reporter signal | actives 1.7% (n = 300,000) | activation, % at 9 µM | NIH3T3-HGL HSF-1 luciferase reporter, MG132, 8 h; 100% = twice DMSO control signal | AID 504408;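 active = mean replicate activation of at least 50% with a set share of replicates each reaching 50%; inconclusive = only one of those two conditions met; inactive = mean below 50% and too few replicates reaching it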;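 note: 0% = median of the neutral control wells and 100% = twice that signal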
FID counter – counter-screen for HCV NS3 helicase inhibitors: DNA intercalator displacement; DNA fluorescent intercalator displacement, fluorescence; inhibition, % at 7.9 µM; actives 0.17% (n = 290,000); AID 1845; in the data active = inhibition above about 37%;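 note: 0% = vehicle and 100% = reference compound; higher means more ethidium bromide displaced from hairpin DNA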
HCV NS3 hel inh – HCV NS3 helicase inhibition; NS3 helicase DNA unwinding, Cy5 molecular beacon fluorescence; inhibition, % at 10.9 µM; actives 0.56% (n = 290,000); AID 1800;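 active = inhibition above the mean of all tested compounds plus 3 SD, set per campaign, cut at about 35% in these data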;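 note: 0% = DMSO wells and 100% = thioflavine S control wells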
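System: Hepatitis C virus NS3 helicase domain fragment enzyme | Reagent: Annealed dual-labelled DNA beacon duplex, ATP-started | Compound dosing: 10.9 µM single point, 0.8% DMSO | Incubation: 1 h reaction at 25 °C, ATP-initiated | Technique: Cy5 fluorescence | Evaluation: Percent inhibition from t60/t0 fluorescence ratio | Benchmarks: Low DMSO, high thioflavine S at 110 µM | Replication: Singlicate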
HSF1 inhib – HSF1 inhibition; NIH3T3-HGL HSE-luciferase, MG132-induced, luminescence 8 h; hits give low values; activity change, negative = inhibition, % at 7.5 µM (by protocol); actives 0.77% (n = 300,000); AID 2098;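 active = more than half of replicate wells show activity change below -50%, luminescence cut by over half; inconclusive = some wells, but at most half, below -50%; inactive = no replicate well below -50%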;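 note: luciferase reports HSF-1 transcriptional activity via heat shock element; 0% = median of DMSO wells and -100% = zero luminescence signal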
* = called active by the depositor; u = inconclusive; x = no result shown.

SMILES	HSP90 inh	HCV core dimer	HSF-1 act	FID counter	HCV NS3 hel inh	HSF1 inhib
C[C@@H]1C(NC(=O)c2ccccc2)CC2CC1C2(C)C (some centres undefined)	-0.4	4.5	73.4*	-32.2	11.5	20.9
COc1ccc(/C=N/n2c(N)nc(-c3ccccc3)c2-c2ccccc2)cc1	-0.6	11.6	-7.9	-5.1	-1.1	-7.6
Cc1nn(-c2ccccc2)c(Cl)c1/C=N/NC(=O)OC(C)(C)C	-2.4	-2.1	22.3	-15.0	-6.4	3.4
COC(=O)c1ccc2nc(NC(=O)CSCC(=O)OCC(=O)c3ccccc3)sc2c1	3.9	-3.2	-24.6	-3.8	2.2	-17.0
O=C(Nc1ccc(-c2nc3c(ccc4ccccc43)o2)cc1)c1ccco1	1.9	0.3	16.8	-2.0	-13.2	11.3
CC(C)(C)c1cnnn1-c1ccc(C(=O)CCl)cc1	-2.6	7.3	-67.4	2.5	0.8	-57.2*
CC(=O)Nc1ccc(S(=O)(=O)Nc2nc3ccccc3nc2N2CCc3ccccc3C2)cc1	-0.2	2.6	32.4	-20.8	-12.7	17.9
Nc1c(-c2ccsc2)cnc2ncnn12	0.0	1.2	63.8*	1.9	2.8	31.0
Cc1ccc(S(=O)(=O)Nc2ccccc2C(=O)OC(C)C(=O)Nc2ccc3ccccc3c2)cc1[N+](=O)[O-] (centres undefined)	1.4	46.6*	6.3	-2.4	-17.7	2.5
O=C(CN1C(=O)S/C(=C\c2ccccc2)C1=O)Nc1cc([N+](=O)[O-])ccc1O	0.9	14.6	5.2	43.3*	15.8	9.1
CCOc1cc(C(=O)O/N=C(\N)c2ccccn2)cc(OCC)c1OCC	-0.2	13.9	-7.7	-34.2	6.7	6.6
O=C(/C=C\c1ccco1)Nc1ccc(N2CCN(C(=O)c3ccccc3)CC2)cc1	-3.2	-14.0	66.4*	-7.8	-2.2	37.9
COc1ccc(NC(=O)c2csc3c2CCCC3)cc1	2.5	-1.3	53.1*	-5.9	-1.5	34.1
O=c1cc(-c2c(F)c(F)c(F)c(F)c2F)oc2c(F)c(F)c(F)c(F)c12	-1.1	25.2	-94.8	3.6	-7.6	-94.4*
NC(=O)COc1c(-c2ccc(Br)o2)oc2ccccc2c1=O	-2.1	-21.5	2.0	-14.6	-1.6	-2.4
O=C(CN(C(=O)c1csnn1)c1ccc(F)c(Cl)c1)NCc1ccccc1	-4.2	3.4	-9.7	-16.6	1.1	2.4
CCOc1ccc(NC(=O)CC2C(=O)N(c3ccc(OC)cc3)C(=O)N2Cc2ccc(OC)cc2)cc1 (centres undefined)	-2.1	-9.1	-8.3	-12.3	-34.3	-1.0
COc1ccccc1N1CCN(C(CNS(=O)(=O)c2cccs2)c2cccnc2)CC1 (centres undefined)	3.7	-12.6	1.3	-23.6	-9.3	4.5
COc1cccc2cc(C(=O)C3=C(O)C(=O)N(CCN4CCOCC4)C3c3cccs3)oc12 (centres undefined)	8.6	11.5	15.2	4.1	-5.2	-2.1
O=C(Cc1coc2ccc3ccccc3c12)NCc1ccccc1	4.8	4.5	-8.1	-7.6	-3.4	-3.5
Oc1ccc(N=Nc2ccc3c(c2)OCCO3)c2cccnc12	7.0	0.5	-14.2	-3.1	3.6	-2.9
CCn1c(=O)cc(SCC(=O)Nc2ccc(Cl)cc2)c2ccccc21	0.4	-0.4	97.0*	1.0	-1.8	32.1
CCOC(=O)c1cnc(SCc2ccc(C)cc2)nc1N	-1.1	8.7	u	-4.5	10.7	31.6
Cc1cccc(NC(=O)CCc2c(C)nn(-c3ccc(N4CCCCC4)nn3)c2C)c1	-4.9	4.3	63.7*	-50.4	-27.8	31.9
O=S1(=O)c2ccccc2N=NN1Cc1ccc(Cl)cc1	5.9	47.1*	1.4	-6.7	11.0	-2.5
SMILES	HSP90 inh	HCV core dimer	HSF-1 act	FID counter	HCV NS3 hel inh	HSF1 inhib
CCOc1cc(/C=C2\NC(=S)N(c3c(C)n(C)n(-c4ccccc4)c3=O)C2=O)ccc1O	3.2	-22.5	-0.3	-24.0	3.5	-1.9
CC(C)(C)c1cnnn1-c1ccc(C=O)cc1	-4.9	-4.9	7.9	-6.1	2.2	9.7
O=C(Nc1ncccc1O)c1ccc(Oc2ccccc2)cc1	13.3	-5.9	87.7*	-11.7	7.4	47.1
CCOC(=O)CN1N=C(c2ccc(C)cc2)CCC1=O	1.6	-5.3	-53.2	-16.1	-5.2	-42.9
N#C/C(=C\c1ccccc1[N+](=O)[O-])C(=O)NCc1ccccc1	-0.4	0.7	31.3	-1.4	-0.1	5.9
O=C(COC(=O)c1cc2c(s1)CCC2)Nc1ccc(F)cc1	0.0	50.1*	5.7	-13.1	30.8	-8.7
CCCCC(=O)Nc1ccc2c(c1)oc1ccccc12	-2.4	5.1	37.4	-1.3	-2.8	27.8
Cc1ccc(N2C(=O)[C@@H]3[C@H](C2=O)C2CCCN2[C@@H]3C(=O)c2ccccc2)cc1 (some centres undefined)	1.0	57.6*	28.5	-15.5	24.1	11.6
c1ccc(CN2CCC(Nc3nc(-c4ccccc4)nc4ccccc34)CC2)cc1	-7.2	-1.4	24.4	42.4*	-36.1	19.2
CCc1cccc(C)c1NC(=O)C1CCN(c2nn3c(=O)cc(C)nc3s2)CC1	-5.5	-4.7	-10.5	-18.1	8.1	-4.0
COc1cc(/C=C2/SC(=S)N(Cc3ccccc3)C2=O)cc(Cl)c1O	-3.7	8.1	-6.4	18.0	48.2*	5.6
O=C(Nc1c2ccccc2nc2ccccc12)C(Cl)(Cl)Cl	1.2	-4.8	17.8	37.6*	14.6	-3.1
CC(=O)Nc1ccc(/C=N/NC(=O)c2cc3ccccc3nc2C)cc1	-1.4	-9.2	5.0	-7.4	-2.0	-8.0
O=C(COC(=O)c1ccc([N+](=O)[O-])o1)Nc1cccc(S(=O)(=O)N2CCCCC2)c1	-1.2	-0.9	7.2	7.4	-9.8	2.2
CCN(c1ccccc1)S(=O)(=O)c1ccc(Cl)c(NC(=O)CSc2nncs2)c1	4.2	7.8	-1.0	-14.9	9.8	-2.9
COc1ccc(C(=O)Nc2ccc3ccccc3c2)cc1OC	1.5	-4.3	63.6*	-15.0	-8.2	25.5
COc1ccc(CNCCc2ccc(Cl)cc2)cc1OCc1ccccc1	2.2	-3.0	-1.3	24.4	-72.6	1.3
Cc1ccc(/C([O-])=C(/C(=S)NCc2ccco2)[n+]2ccccc2)cc1	2.9	41.6	-3.0	-5.2	6.3	-6.8
Cc1ccc(NC(=O)c2cc(=O)c3ccccc3o2)cc1S(=O)(=O)N1CCCCC1	2.9	2.5	10.1	-1.8	8.2	-4.8
Cc1nc(C)c(C(=O)Nc2nc3c(C)cccc3s2)o1	2.7	54.3*	-40.0	-13.6	26.1	-33.8
COc1cc(/C=C2\CC/C(=C\c3cc(OC)c(OC)c(OC)c3)C2=O)cc(OC)c1OC	-0.6	7.2	28.1	-12.4	13.3	11.5
Clc1ccc(-c2nsc(N3CCOCC3)n2)c(Cl)c1	11.5	-0.1	62.1*	-11.0	-10.2	27.6

Compound activity from PubChem.
